Square brackets hold non-standard residues; d marks the D form. Peptide text beside a SMILES is read from it. pY = N[C@@H](Cc1ccc(OP(=O)(O)O)cc1)C(=O)O
What was measured:
Set-up in all cases: species or system Escherichia coli
[1] = molecular target: Tyrosine-protein kinase SYK (Homo sapiens, UniProt P43405); assay: Binding affinity against Syk protein tyrosine kinase SH2 domain
[2] = molecular target: Proto-oncogene tyrosine-protein kinase Src (Homo sapiens, UniProt P12931); assay: Binding affinity against Src SH2 domain
[3] = molecular target: Growth factor receptor-bound protein 2 (Homo sapiens, UniProt P62993); assay: Binding affinity against Growth factor receptor bound protein 2
How it was run: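 Fluorescence polarization competition assay using human Grb2 SH2 (residues 55–152), expressed in E. coli BL21(DE3) and purified on phosphotyrosine-agarose. Compounds were serially diluted 1:2 across 1000–0.04 μM in 20 mM phosphate pH 7.4 with 100 mM NaCl, 10 mM DTT, 4% DMSO, 1 mM EDTA and 0.1% bovine γ-globulin. They were added to 1.25 µM protein premixed with 20 nM fluorescein-labelled peptide (ex 485/em 530 nm). IC50 was taken from percent tracer bound relative to vehicle, as the mean of ≥3 experiments.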

[4] = molecular target: T1, Tyrosine-protein kinase ZAP-70 (Homo sapiens, UniProt P43403); assay: Binding affinity against SH2 domain of Zeta-chain (TCR) associated protein kinase 70 kDa
T1 sequence (P43403 whole entry): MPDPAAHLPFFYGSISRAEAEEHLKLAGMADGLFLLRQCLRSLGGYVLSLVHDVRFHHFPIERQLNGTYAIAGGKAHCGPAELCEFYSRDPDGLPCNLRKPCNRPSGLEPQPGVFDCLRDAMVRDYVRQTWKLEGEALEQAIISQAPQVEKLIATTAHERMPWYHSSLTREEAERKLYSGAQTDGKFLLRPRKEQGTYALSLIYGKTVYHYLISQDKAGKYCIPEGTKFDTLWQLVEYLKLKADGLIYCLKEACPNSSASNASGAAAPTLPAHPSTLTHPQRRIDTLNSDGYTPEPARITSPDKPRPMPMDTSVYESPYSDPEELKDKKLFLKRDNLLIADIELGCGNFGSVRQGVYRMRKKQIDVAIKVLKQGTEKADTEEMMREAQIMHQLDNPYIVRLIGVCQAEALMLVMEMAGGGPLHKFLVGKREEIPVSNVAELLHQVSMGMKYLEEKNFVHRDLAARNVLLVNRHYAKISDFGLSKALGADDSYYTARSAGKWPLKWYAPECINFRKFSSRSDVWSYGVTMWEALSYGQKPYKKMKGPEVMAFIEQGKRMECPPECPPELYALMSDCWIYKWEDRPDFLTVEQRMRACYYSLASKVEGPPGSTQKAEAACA

Sequence of Proto-oncogene tyrosine-protein kinase Src (P12931 2-536 limits assumed): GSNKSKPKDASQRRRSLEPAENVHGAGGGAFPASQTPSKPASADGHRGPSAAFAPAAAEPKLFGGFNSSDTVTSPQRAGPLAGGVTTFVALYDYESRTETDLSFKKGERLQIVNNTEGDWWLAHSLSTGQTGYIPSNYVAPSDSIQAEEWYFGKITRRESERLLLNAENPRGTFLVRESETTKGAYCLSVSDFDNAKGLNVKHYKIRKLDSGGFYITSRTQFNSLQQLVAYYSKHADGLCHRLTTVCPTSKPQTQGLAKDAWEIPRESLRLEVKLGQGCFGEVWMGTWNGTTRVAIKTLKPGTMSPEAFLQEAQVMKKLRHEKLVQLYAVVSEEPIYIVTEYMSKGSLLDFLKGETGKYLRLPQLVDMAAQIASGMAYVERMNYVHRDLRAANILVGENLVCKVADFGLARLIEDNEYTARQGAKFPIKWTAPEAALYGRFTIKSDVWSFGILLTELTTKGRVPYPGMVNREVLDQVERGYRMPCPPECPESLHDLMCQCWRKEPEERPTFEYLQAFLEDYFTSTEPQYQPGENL

Row | SMILES | IC50 [1] | IC50 [2] | IC50 [3] | IC50 [4]
1 | C[C@H](NC(=O)[C@H](Cc1ccc(OP(=O)(O)O)cc1)NC(=O)Cc1ccccc1)c1nc(Cc2ccc(C(F)(F)F)cc2)no1 | > 500 µM | 123 µM |  | 
2 | CC(=O)N[C@@H](Cc1ccc(OP(=O)(O)O)cc1)C(=O)N[C@@H](CCC(N)=O)c1nc(Cc2cccc3ccccc23)no1 | > 500 µM | 135 µM |  | 
3 | CC[C@H](NC(=O)[C@H](Cc1ccc(OP(=O)(O)O)cc1)NC(C)=O)c1nc(Cc2ccc(C(F)(F)F)cc2)no1 | > 500 µM | 98 µM |  | 
4 | CC(=O)N[C@@H](Cc1ccc(OP(=O)(O)O)cc1)C(=O)N[C@@H](CCC(N)=O)c1nc(Cc2ccc3ccccc3c2)no1 | > 500 µM | 274 µM | 327 µM | 
5 | CC(=O)N[C@@H](Cc1ccc(OP(=O)(O)O)cc1)C(=O)N[C@@H](C)c1nc(Cc2cccc(C(F)(F)F)c2)no1 | > 500 µM | 115 µM |  | 
6 | CC(=O)N[C@@H](Cc1ccc(OP(=O)(O)O)cc1)C(=O)N[C@@H](C)c1nc(Cc2ccc(C(F)(F)F)cc2)no1 | > 500 µM | 210 µM | > 500 µM | 
7 | CC(=O)N[C@@H](Cc1ccc(OP(=O)(O)O)cc1)C(=O)N[C@@H](CC(=O)O)C(=O)N[C@H](C(=O)N[C@@H](CC(C)C)C(N)=O)C(C)C (Ac-[pY]DVL-NH2) | 389 µM | 261 µM |  | 328 µM
8 | CC(=O)N[C@@H](Cc1ccc(OP(=O)(O)O)cc1)C(=O)N[C@@H](CCC(N)=O)c1nc(Cc2ccc(Cl)c(Cl)c2)no1 | > 500 µM | 206 µM | 441 µM | 
9 | CC(=O)N[C@@H](Cc1ccc(OP(=O)(O)O)cc1)C(=O)N[C@@H](CO)c1nc(Cc2ccc(F)cc2)no1 | > 500 µM | 132 µM |  | 
10 | CC(=O)N[C@@H](Cc1ccc(OP(=O)(O)O)cc1)C(=O)N[C@@H](CCC(N)=O)c1nc(Cc2cccc(Cl)c2)no1 | > 500 µM | 259 µM |  | 
11 | CC(=O)N[C@@H](Cc1ccc(OP(=O)(O)O)cc1)C(=O)N[C@@H](CO)c1nc(Cc2ccc3ccccc3c2)no1 | > 500 µM | 99 µM | 479 µM | 
12 | CC(=O)N[C@@H](Cc1ccc(OP(=O)(O)O)cc1)C(=O)N[C@@H](C)c1nc(Cc2ccc(F)cc2)no1 | > 500 µM | 200 µM |  | 
13 | O=C(Cc1ccccc1)N[C@@H](Cc1ccc(OP(=O)(O)O)cc1)C(=O)N[C@@H](CO)c1nc(Cc2ccc(C(F)(F)F)cc2)no1 | 318 µM | 161 µM | > 500 µM | 
14 | C[C@H](NC(=O)[C@H](Cc1ccc(OP(=O)(O)O)cc1)NC(=O)Cc1cccs1)c1nc(Cc2ccc(C(F)(F)F)cc2)no1 | > 500 µM | 143 µM |  | 
15 | CC(=O)N[C@@H](Cc1ccc(OP(=O)(O)O)cc1)C(=O)N[C@@H](CO)c1nc(Cc2ccc(C(F)(F)F)cc2)no1 | > 500 µM | 282 µM | > 500 µM | 
16 | CC(=O)N[C@@H](Cc1ccc(OP(=O)(O)O)cc1)C(=O)N[C@@H](CCC(N)=O)c1nc(Cc2ccc(C)cc2)no1 | > 500 µM | 292 µM |  | 
17 | C[C@H](NC(=O)[C@H](Cc1ccc(OP(=O)(O)O)cc1)NC(=O)Cc1ccc(F)c(F)c1)c1nc(Cc2ccc(C(F)(F)F)cc2)no1 | 397 µM | 130 µM |  | 
18 | CC(=O)N[C@@H](Cc1ccc(OP(=O)(O)O)cc1)C(=O)N[C@@H](CCC(N)=O)c1nc(Cc2ccc(Cl)cc2)no1 | > 500 µM | 205 µM |  | 
19 | CC(=O)N[C@@H](Cc1ccc(OP(=O)(O)O)cc1)C(=O)N[C@@H](CC(N)=O)c1nc(Cc2ccc(C(F)(F)F)cc2)no1 | > 500 µM | > 500 µM |  | 
20 | CC(=O)N[C@@H](Cc1ccc(OP(=O)(O)O)cc1)C(=O)N[C@@H](CO)c1nc(Cc2ccc(Cl)cc2)no1 | > 500 µM | 149 µM |  | 

Continued, values first:

Row | IC50 [1] | IC50 [2] | IC50 [3] | IC50 [4] | SMILES
21 | 302 µM | 49 µM |  |  | C[C@H](NC(=O)[C@H](Cc1ccc(OP(=O)(O)O)cc1)NC(=O)Cc1ccc2ccccc2c1)c1nc(Cc2ccc(C(F)(F)F)cc2)no1
22 | 323 µM | 95 µM | > 500 µM |  | CC(=O)N[C@@H](Cc1ccc(OP(=O)(O)O)cc1)C(=O)N[C@@H](CCc1ccccc1)c1nc(Cc2ccc(C(F)(F)F)cc2)no1
23 | > 500 µM | 68 µM | 368 µM |  | O=C(Cc1ccccc1)N[C@@H](Cc1ccc(OP(=O)(O)O)cc1)C(=O)N[C@@H](CO)c1nc(Cc2ccc3ccccc3c2)no1
24 | > 500 µM | 35 µM | 263 µM |  | O=C(Cc1ccccc1)N[C@@H](Cc1ccc(OP(=O)(O)O)cc1)C(=O)N[C@@H](CO)c1nc(Cc2ccc(Cl)c(Cl)c2)no1
25 | > 500 µM | 72 µM | > 500 µM |  | CC(=O)N[C@@H](Cc1ccc(OP(=O)(O)O)cc1)C(=O)N[C@@H](C)c1nc(Cc2ccc(Cl)c(Cl)c2)no1
26 | 288 µM | 78 µM | > 500 µM |  | CC(=O)N[C@@H](Cc1ccc(OP(=O)(O)O)cc1)C(=O)N[C@@H](CCc1ccccc1)c1nc(Cc2ccc3ccccc3c2)no1
27 | 433 µM | 62 µM |  |  | C[C@H](NC(=O)[C@H](Cc1ccc(OP(=O)(O)O)cc1)NC(=O)Cc1c[nH]c2ccccc12)c1nc(Cc2ccc(C(F)(F)F)cc2)no1
28 | > 500 µM | 92 µM |  |  | CC(=O)N[C@@H](Cc1ccc(OP(=O)(O)O)cc1)C(=O)N[C@@H](Cc1c[nH]c2ccccc12)c1nc(Cc2ccc(C(F)(F)F)cc2)no1
29 | > 500 µM | 87 µM |  |  | COc1ccc(CC(=O)N[C@@H](Cc2ccc(OP(=O)(O)O)cc2)C(=O)N[C@@H](C)c2nc(Cc3ccc(C(F)(F)F)cc3)no2)cc1
30 | 250 µM | 60 µM | 340 µM |  | CC(=O)N[C@@H](Cc1ccc(OP(=O)(O)O)cc1)C(=O)N[C@@H](CCc1ccccc1)c1nc(Cc2ccc(Cl)c(Cl)c2)no1
31 | > 500 µM | 96 µM |  |  | CC(=O)N[C@@H](Cc1ccc(OP(=O)(O)O)cc1)C(=O)N[C@@H](CCC(N)=O)c1nc(Cc2ccc(C(C)C)cc2)no1
32 | > 500 µM | 39 µM |  |  | CC(=O)N[C@@H](Cc1ccc(OP(=O)(O)O)cc1)C(=O)N[C@@H](C)c1nc(Cc2ccc(Br)c(Br)c2)no1
33 | > 500 µM | 65 µM |  |  | CC(=O)N[C@@H](Cc1ccc(OP(=O)(O)O)cc1)C(=O)N[C@@H](C)c1nc(Cc2ccc(C)cc2)no1
34 | > 500 µM | 45 µM |  |  | CC(=O)N[C@@H](Cc1ccc(OP(=O)(O)O)cc1)C(=O)N[C@@H](C)c1nc(Cc2ccc(Cl)c(Br)c2)no1
35 | 464 µM | 50 µM |  |  | CC(=O)N[C@@H](Cc1ccc(OP(=O)(O)O)cc1)C(=O)N[C@@H](C)c1nc(Cc2ccc(I)c(Cl)c2)no1
36 | > 500 µM | 64 µM | > 500 µM |  | CC(=O)N[C@@H](Cc1ccc(OP(=O)(O)O)cc1)C(=O)N[C@@H](C)c1nc(Cc2ccc3ccccc3c2)no1
37 | > 500 µM | 32 µM |  |  | CC(=O)N[C@@H](Cc1ccc(OP(=O)(O)O)cc1)C(=O)N[C@@H](CO)c1nc(Cc2ccc(Br)cc2)no1
38 | > 500 µM | 40 µM |  |  | CC(=O)N[C@@H](Cc1ccc(OP(=O)(O)O)cc1)C(=O)N[C@@H](C)c1nc(Cc2ccc(I)c(Br)c2)no1
39 |  | 20 µM |  |  | CC(=O)N[C@@H](CC(N)=O)C(=O)N[C@@H](CCC(N)=O)C(=O)N[C@@H](CC(C)C)C(=O)N[C@@H](Cc1ccc(OP(=O)(O)O)cc1)C(=O)N[C@@H](CC(N)=O)C(=O)N[C@@H](CCC(=O)O)C(=O)N[C@@H](CC(C)C)C(=O)N[C@@H](CC(N)=O)C(=O)N[C@@H](CC(C)C)C(=O)NCC(=O)N[C@@H](CCCN=C(N)N)C(=O)N[C@@H](CCCN=C(N)N)C(=O)N[C@@H](CCC(=O)O)C(=O)N[C@@H](CCC(=O)O)C(=O)N[C@@H](Cc1ccc(OP(=O)(O)O)cc1)C(=O)N[C@@H](CC(=O)O)C(=O)N[C@H](C(=O)N[C@@H](CC(C)C)C(=O)N[C@@H](CC(=O)O)C(N)=O)C(C)C
40 | > 500 µM | 75 µM | > 500 µM |  | CC(=O)N[C@@H](Cc1ccc(OP(=O)(O)O)cc1)C(=O)N[C@@H](CO)c1nc(Cc2ccc(Cl)c(Cl)c2)no1
41 | 472 µM | 18 µM |  |  | CC(=O)N[C@@H](Cc1ccc(OP(=O)(O)O)cc1)C(=O)N[C@@H](C)c1nc(Cc2ccc(I)cc2)no1
42 | > 500 µM | 66 µM |  |  | CC(=O)N[C@@H](Cc1ccc(OP(=O)(O)O)cc1)C(=O)N[C@@H](C)c1nc(Cc2ccc(Cl)cc2)no1
43 | > 500 µM | 68 µM |  |  | CC(=O)N[C@@H](Cc1ccc(OP(=O)(O)O)cc1)C(=O)N[C@@H](C)c1nc(Cc2cccc(Cl)c2)no1
44 | > 500 µM | 31 µM |  |  | CC(=O)N[C@@H](Cc1ccc(OP(=O)(O)O)cc1)C(=O)N[C@@H](C)c1nc(Cc2ccc(Br)cc2)no1
45 | 452 µM | 37 µM |  |  | CC(=O)N[C@@H](Cc1ccc(OP(=O)(O)O)cc1)C(=O)N[C@@H](CO)c1nc(Cc2ccc(I)cc2)no1
